Source: ChEMBL document CHEMBL3286151, “Biological activities of novel pyrazolyl hydroxamic acid derivatives against human lung cancer cell line A549” (Eur J Med Chem, 2014)
The source made the active and inactive calls. The rule behind the calls is not given here.

What was measured:
A549 [1] = assay: Cytotoxicity against human A549 cells assessed as growth inhibition after 24 to 48 hrs by sulforhodamine B assay; type: functional, cell-based
Method in brief: (§1)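 A549 cells seeded 24 h in RPMI-1640 with 10% bovine calf serum, then exposed in 1% serum medium to 1, 5 and 10 µM for 24 h and 48 h. 0.1% DMSO served as control and 5-FU as positive control. Viability by SRB staining, absorbance 540 nm, calculated relative to DMSO control. Mean ± SEM, n = 3, Student's t-test.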

A549 [2] = assay: Cytotoxicity against human A549 cells assessed as growth inhibition at 1 to 10 uM by sulforhodamine B assay; type: functional, cell-based; settings: TDE = time-dependent effect; method in brief: as §1
A549 [3] = assay: Cytotoxicity against human A549 cells assessed as growth inhibition at 1 to 10 uM after 48 hrs by sulforhodamine B assay relative to control; type: functional; method in brief: as §1
A549 [4] = assay: Induction of apoptosis in human A549 cells assessed as chromatin condensation at 10 uM after 48 hrs by Hoechst 33258 staining-based fluorescence microscopic analysis; type: functional, cell-based
Method in brief: (§2)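 A549 cells seeded 24 h, then treated at 10 µM for 48 h in 1% serum RPMI-1640 against a 0.1% DMSO control. Fixed in 4% paraformaldehyde for 10 min at room temperature and stained with Hoechst 33258 (2 µg/mL) for 20 min. Nuclear morphology was scored by fluorescence microscopy at 200×.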

A549 [5] = assay: Induction of apoptosis in human A549 cells assessed as nuclear fragmentation at 10 uM after 48 hrs by Hoechst 33258 staining-based fluorescence microscopic analysis; type: functional, cell-based; method in brief: as §2
A549 [6] = assay: Induction of apoptosis in human A549 cells assessed as appearance of apoptotic bodies at 10 uM after 48 hrs by Hoechst 33258 staining-based fluorescence microscopic analysis; type: functional, cell-based; method in brief: as §2
A549 [7] = assay: Induction of necrosis in human A549 cells at 10 uM after 48 hrs by LDH assay; type: functional, cell-based
Method in brief: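 Necrosis read-out: A549 cells exposed to 10 µM or 0.1% DMSO control for 48 h. Culture medium was collected and LDH activity measured with a commercial kit. Mean ± SEM, n = 3, Student's t-test.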

A549 [8] = assay: Induction of autophagy in human A549 cells assessed as accumulation of acidic vesicles at 10 uM after 48 hrs by acridine orange staining-based fluorescence microscopic analysis; type: functional, cell-based
Method in brief: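 Acidic vesicles in A549 cells after 10 µM exposure for 48 h. Cells stained with acridine orange (100 µg/mL) for 1 min at room temperature, then imaged by fluorescence microscopy at 200×.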

A549 [9] = assay: Induction of autophagosome formation in human A549 cells assessed as conversion of LC3-1 to LC3-2 at 5 to 10 uM after 24 hrs by Western blotting analysis; type: functional, cell-based
A549 [10] = assay: Induction of autophagosome formation in human A549 cells assessed as increase in LC3-2 protein level at 5 to 10 uM after 24 hrs by Western blotting analysis; type: functional, cell-based
A549 [11] = assay: Induction of autophagosome formation in human A549 cells assessed as LC3-2 to LC3-1 ratio at 5 to 10 uM after 24 hrs by Western blotting analysis; type: functional, cell-based
A549 [12] = assay: Induction of autophagic flux in human A549 cells assessed as decrease in p62 protein level at 5 to 10 uM after 24 hrs by Western blotting analysis; type: functional, cell-based
A549 [13] = assay: Cell cycle arrest in human A549 cells assessed as accumulation at G1 phase at 10 uM after 48 hrs by propidium iodide staining-based flow cytometric analysis (reference value: 54.5%); type: functional
A549 [14] = assay: Cell cycle arrest in human A549 cells assessed as accumulation at G2 phase at 10 uM after 48 hrs by propidium iodide staining-based flow cytometric analysis (reference value: 10.32%); type: functional
A549 [15] = assay: Cell cycle arrest in human A549 cells assessed as accumulation at S phase at 10 uM after 48 hrs by propidium iodide staining-based flow cytometric analysis (reference value: 35.18%); type: functional
A549 [16] = assay: Cell cycle arrest in human A549 cells assessed as accumulation at G2/G1 phase at 10 uM after 48 hrs by propidium iodide staining-based flow cytometric analysis (reference value: 1.91%); type: functional

Structure (SMILES)	IC50 (A549 [1]) [µM]	growth inhibition (GI) (A549 [1])	growth inhibition (GI) (A549 [2])	growth inhibition (GI) (A549 [3])	Activity (A549 [4])	Activity (A549 [5])	Activity (A549 [6])	Activity (A549 [7])	Activity (A549 [8])	Activity (A549 [9])	Activity (A549 [10])	Activity (A549 [11])	Activity (A549 [12])	Activity (A549 [13]) [%]	Activity (A549 [14]) [%]	Activity (A549 [15]) [%]	Activity (A549 [16]) [%]
CC(C)(C)c1ccc(Cn2nc(-c3ccc(Cl)cc3)cc2C(=O)NO)cc1	1.82	Dose-dependent effect	tde	<=70%	inactive	inactive	inactive	inactive	Active	Active	Active	Active	Active	78.73	0	21.27	1.96
O=c1[nH]cc(F)c(=O)[nH]1 [FLUOROURACIL]	1.65	–	–	–	–	–	–	–	–	–	–	–	–	–	–	–	–
O=C(NO)c1cc(-c2ccccc2)nn1Cc1ccc(Cl)nc1	8.5	Dose-dependent effect	tde	–	inactive	inactive	inactive	inactive	Active	–	–	–	–	–	–	–	–
O=C(NO)c1cc(-c2ccccc2)nn1Cc1ccccc1	5.6	Dose-dependent effect	tde	–	inactive	inactive	inactive	inactive	Active	–	–	–	–	–	–	–	–
COc1ccc(-c2cc(C(=O)NO)n(Cc3ccc(C(C)(C)C)cc3)n2)cc1	2.56	Dose-dependent effect	tde	<=70%	inactive	inactive	inactive	Active	Active	–	–	–	–	–	–	–	–
CC(C)(C)c1ccc(Cn2nc(-c3ccccc3)cc2C(=O)NO)cc1	1.72	Dose-dependent effect	tde	<=70%	inactive	inactive	inactive	inactive	Active	Active	Active	Active	Active	72.8	2.32	24.87	1.8
O=C(NO)c1cc(-c2ccc(Cl)cc2)nn1Cc1ccc([N+](=O)[O-])cc1	7.78	Dose-dependent effect	tde	–	inactive	inactive	inactive	inactive	Active	–	–	–	–	–	–	–	–
O=C(NO)c1cc(-c2ccc(Cl)cc2)nn1Cc1ccccc1	4.44	Dose-dependent effect	tde	–	inactive	inactive	inactive	inactive	Active	–	–	–	–	–	–	–	–
COc1ccc(-c2cc(C(=O)NO)n(Cc3ccccc3)n2)cc1	6.77	Dose-dependent effect	tde	–	inactive	inactive	inactive	inactive	Active	–	–	–	–	–	–	–	–
O=C(NO)c1cc(-c2ccc(Cl)cc2)nn1Cc1ccc(Cl)nc1	4.21	Dose-dependent effect	tde	<=70%	inactive	inactive	inactive	inactive	Active	Active	Active	Active	Active	71.91	0	28.09	1.84
COc1ccc(-c2cc(C(=O)NO)n(Cc3ccc(Cl)nc3)n2)cc1	8.56	Dose-dependent effect	tde	–	inactive	inactive	inactive	Active	Active	–	–	–	–	–	–	–	–
O=C(NO)c1cc(-c2ccccc2)nn1Cc1ccc([N+](=O)[O-])cc1	6	Dose-dependent effect	tde	–	inactive	inactive	inactive	inactive	Active	–	–	–	–	–	–	–	–
COc1ccc(-c2cc(C(=O)NO)n(Cc3ccc([N+](=O)[O-])cc3)n2)cc1	7.11	Dose-dependent effect	tde	–	inactive	inactive	inactive	inactive	Active	–	–	–	–	–	–	–	–
